Laboratory results reported in ChEMBL document CHEMBL4680221, “Discovery of pyrazole derivatives as cellular active inhibitors of histone lysine specific demethylase 5B (KDM5B/JARID1B)” (Eur J Med Chem, 2020).
pIC50: −log10 of the molar value. Calls of active or inactive are those of the source. The rule behind the calls is not given here.

Assays:
[1] = biological target: T1, Lysine-specific demethylase 5B (Homo sapiens, UniProt Q9UGL1); experiment: Inhibition of recombinant human N-terminal FLAG-tagged KDM5B expressed in Sf9 insect cells using biotin-H3K4me as substrate by ALPHA
T1 sequence (Q9UGL1 whole entry): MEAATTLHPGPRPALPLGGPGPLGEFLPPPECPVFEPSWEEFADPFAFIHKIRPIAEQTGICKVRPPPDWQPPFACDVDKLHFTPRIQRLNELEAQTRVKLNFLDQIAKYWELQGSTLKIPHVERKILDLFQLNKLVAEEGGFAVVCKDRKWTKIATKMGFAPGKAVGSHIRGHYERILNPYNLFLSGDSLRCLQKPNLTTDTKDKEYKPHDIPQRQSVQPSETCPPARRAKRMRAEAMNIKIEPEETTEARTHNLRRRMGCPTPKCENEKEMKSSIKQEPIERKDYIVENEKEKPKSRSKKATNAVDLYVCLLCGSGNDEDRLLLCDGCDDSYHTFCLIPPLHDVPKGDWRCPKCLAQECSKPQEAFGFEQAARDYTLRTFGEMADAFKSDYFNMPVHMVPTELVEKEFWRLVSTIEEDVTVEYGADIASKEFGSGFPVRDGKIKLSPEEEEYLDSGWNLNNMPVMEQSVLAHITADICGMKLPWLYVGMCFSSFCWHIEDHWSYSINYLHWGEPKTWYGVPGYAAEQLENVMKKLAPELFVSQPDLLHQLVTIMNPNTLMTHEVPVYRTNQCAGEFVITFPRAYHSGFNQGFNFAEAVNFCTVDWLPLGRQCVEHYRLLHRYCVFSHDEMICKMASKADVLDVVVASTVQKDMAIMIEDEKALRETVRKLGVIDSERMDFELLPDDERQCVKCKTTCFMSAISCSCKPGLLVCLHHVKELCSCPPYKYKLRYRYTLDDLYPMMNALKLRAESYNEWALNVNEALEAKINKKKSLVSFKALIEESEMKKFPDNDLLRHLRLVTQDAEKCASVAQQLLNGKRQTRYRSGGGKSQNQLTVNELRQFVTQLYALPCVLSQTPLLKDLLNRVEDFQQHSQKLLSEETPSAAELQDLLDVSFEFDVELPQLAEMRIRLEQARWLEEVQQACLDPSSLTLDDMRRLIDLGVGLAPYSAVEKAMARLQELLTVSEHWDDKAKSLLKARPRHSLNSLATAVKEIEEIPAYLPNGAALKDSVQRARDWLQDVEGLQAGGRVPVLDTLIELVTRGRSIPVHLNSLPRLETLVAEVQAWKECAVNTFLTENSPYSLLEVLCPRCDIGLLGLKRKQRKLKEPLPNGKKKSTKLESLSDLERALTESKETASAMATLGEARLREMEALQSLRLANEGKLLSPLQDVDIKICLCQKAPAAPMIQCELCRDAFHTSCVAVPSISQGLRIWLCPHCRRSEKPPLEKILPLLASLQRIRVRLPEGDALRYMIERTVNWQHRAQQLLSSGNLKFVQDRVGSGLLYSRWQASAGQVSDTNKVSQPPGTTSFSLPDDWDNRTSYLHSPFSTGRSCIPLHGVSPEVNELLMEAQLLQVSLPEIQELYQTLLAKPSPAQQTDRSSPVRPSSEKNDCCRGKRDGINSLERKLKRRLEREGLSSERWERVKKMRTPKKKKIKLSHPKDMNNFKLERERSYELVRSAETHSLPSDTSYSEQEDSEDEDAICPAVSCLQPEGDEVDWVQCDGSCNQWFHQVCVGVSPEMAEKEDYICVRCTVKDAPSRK
Procedure, shortened: (§1)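 ALPHA demethylase assay. Recombinant KDM5B (4 nM) was preincubated with compound, then biotin-H3K4me3 peptide (64 nM) was added. Buffer: 10 μM α-KG, 100 μM ascorbate, 50 μM (NH4)2Fe(SO4)2, 50 mM HEPES pH 7.5, 0.01% Tween 20, 0.1% BSA. Read-out used streptavidin donor and H3K4me1-2 antibody acceptor beads. Data were normalized to blank control and IC50 fitted.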

[2] = biological target: T1, Lysine-specific demethylase 5B; experiment: Inhibition of recombinant human N-terminal FLAG-tagged KDM5B expressed in Sf9 insect cells at 10 uM using biotin-H3K4me as substrate by ALPHA relative to control; procedure, shortened: as §1
MKN-45 [3] = experiment: Antiproliferative activity against human MKN-45 cells assessed as reduction in cell proliferation measured after 4 days by MTS assay; format: functional, cell-based; settings: MKN-45, 96 h
Procedure, shortened: (§2)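 MKN45 cells were seeded at 3×10^3 cells per well and treated for 4 or 6 days, as indicated. Proliferation was read by MTS assay and IC50 derived. Three independent experiments, mean ± SD.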

MKN-45 [4] = experiment: Antiproliferative activity against human MKN-45 cells assessed as reduction in cell proliferation measured after 6 days by MTS assay; format: functional, cell-based; settings: MKN-45, 144 h; procedure, shortened: as §2
[5] = Cytotoxicity against human GES1 cells assessed as reduction in cell proliferation at 100 uM by MTS assay relative to control; format: cell-based; settings: read-out: Activity
Procedure, shortened: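 Normal human gastric epithelial GES-1 cells, seeded at 3×10^3 cells per well and exposed to 100 μM. Antiproliferation rate was read by MTS assay.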

MKN-45 [6] = experiment: Antimigratory activity in human MKN-45 cells at 20 uM measured up to 48 hrs by wound healing assay; format: functional, cell-based; settings: time hrs <=48
Procedure, shortened: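 MKN45 cells were grown to confluence in 24 h, then scratched with a pipette tip and washed with PBS. Medium was changed to fresh medium with 2% FBS plus compound. The wound was photographed by microscope at 0, 6, 12, 24 and 48 h. Three independent experiments.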

MKN-45 [7] = experiment: Antimigratory activity in human MKN-45 cells at 20 uM measured after 24 hrs by transwell assay; format: functional, cell-based
[8] = biological target: T1, Lysine-specific demethylase 5B; experiment: Inhibition of KDM5B in human MKN-45 cells assessed as protein stabilization at 0.5 to 30 uM measured after 1 hr by cellular thermal shift assay; format: cell-based; settings: dose 0.5-30 µM
Procedure, shortened: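 MKN45 cells (5×10^5) were treated with compound or DMSO for 1 h, washed in PBS and resuspended in PBS with protease inhibitors. Cells were heated at 46 °C for 3 min, then freeze-thawed three times in liquid nitrogen. KDM5B in the supernatant was measured by western blot with GAPDH control. Repeated three times.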

[9] = biological target: T1, Lysine-specific demethylase 5B; experiment: Inhibition of KDM5B in human MKN-45 cells assessed as increase in H3K4me2 accumulation at 20 uM measured after 5 days by Hoechst 33342 staining based immunofluorescence assay; format: cell-based; settings: time 5.0 day
Procedure, shortened: (§3)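 MKN45 cells were seeded and left 24 h, then treated for 5 days. Cells were fixed in 4% paraformaldehyde, permeabilised with 0.1% Triton X-100 for 20 min and blocked with 5% BSA for 1 h. H3K4me2 or H3K4me3 primary antibody was applied at 4°C overnight, followed by Alexa Fluor 488 secondary and Hoechst 33342 (5 µg/mL) nuclear stain. Signal was quantified by high content imaging; three independent experiments.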

[10] = biological target: T1, Lysine-specific demethylase 5B; experiment: Inhibition of KDM5B in human MKN-45 cells assessed as increase in H3K4me3 accumulation at 20 uM measured after 5 days by Hoechst 33342 staining based immunofluorescence assay; format: cell-based; settings: time 5.0 day; procedure, shortened: as §3
[11] = biological target: T1, Lysine-specific demethylase 5B; experiment: Inhibition of KDM5B in human MKN-45 cells assessed as increase in H3K4me2 accumulation at 20 uM measured after 5 days by Western blot analysis; format: cell-based; settings: time 5.0 day
Procedure, shortened: (§4)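 MKN45 cells were treated for 5 days and lysed in RIPA buffer. About 30 µg protein was run on 10% SDS-PAGE and transferred to 0.2 µm nitrocellulose, then blocked with 5% milk in PBS for 2 h. Blots were probed for histone methylation marks with histone 3 as loading control and detected by ECL.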

[12] = biological target: T1, Lysine-specific demethylase 5B; experiment: Inhibition of KDM5B in human MKN-45 cells assessed as increase in H3K4me3 accumulation at 20 uM measured after 5 days by Western blot analysis; format: cell-based; settings: time 5.0 day; procedure, shortened: as §4
[13] = biological target: T1, Lysine-specific demethylase 5B; experiment: Inhibition of KDM5B in human MKN-45 cells assessed as increase in H3K4me1 accumulation at 20 uM measured after 5 days by Western blot analysis; format: cell-based; settings: time 5.0 day; procedure, shortened: as §4
MKN-45 [14] = experiment: Inhibition of KDM4 in human MKN-45 cells assessed as increase in H3K9me2 accumulation at 20 uM measured after 5 days by Western blot analysis; format: cell-based; settings: time 5.0 day; procedure, shortened: as §4
MKN-45 [15] = experiment: Inhibition of KDM4 in human MKN-45 cells assessed as increase in H3K9me3 accumulation at 20 uM measured after 5 days by Western blot analysis; format: cell-based; settings: time 5.0 day; procedure, shortened: as §4
MKN-45 [16] = experiment: Inhibition of KDM6 in human MKN-45 cells assessed as increase in H3K27me2 accumulation at 20 uM measured after 5 days by Western blot analysis; format: cell-based; settings: time 5.0 day; procedure, shortened: as §4
MKN-45 [17] = experiment: Antiproliferative activity against human MKN-45 cells assessed as reduction in cell proliferation measured after 4 days by MTS assay relative to control; format: functional; set-up: scale not given: the % may be the effect or the level left; settings: time 4 day; procedure, shortened: as §2
MKN-45 [18] = experiment: Antiproliferative activity against human MKN-45 cells assessed as reduction in cell proliferation measured after 6 days by MTS assay relative to control; format: functional; set-up: scale not given: the % may be the effect or the level left; settings: time 6 day; procedure, shortened: as §2

Row | pIC50 [1] | inhibition [2] | SMILES | also measured
1 | 7.98 |  | CC(C)c1c(-c2ccccc2)[nH]c2c(C#N)cnn2c1=O | pIC50 (MKN-45 [3]): 4.52; pIC50 (MKN-45 [4]): 4.62; inhibition at 100 µM [5]: < 10%; Activity (MKN-45 [6]): Active; Activity (MKN-45 [7]): Active
2 | < 5.00 | 14.8% | CC(C)c1ccc(-n2cc(C(=O)NCCN3CCOCC3)c(-c3ccccc3)n2)cc1 | 
3 | 6.63 | 86.6% | O=C(c1cn(-c2ccccc2)nc1-c1ccccc1)N1CCN(CCN2CCCC2)CC1 | 
4 | < 5.00 | 21.5% | Cc1n[nH]cc1C(=O)NCCN1CCOCC1 | 
5 | < 5.00 | 17.2% | COc1ccc(-n2cc(C(=O)N3CCN(CCN4CCCC4)CC3)c(-c3ccccc3)n2)cc1 | 
6 | 6.70 | 92.3% | CC(C)(CNC(=O)c1cn(-c2ccccc2)nc1-c1ccccc1)N1CCN(c2ccccc2)CC1 | 
7 | < 5.00 | 42.5% | O=C(NCCN1CCOCC1)c1cncc(-c2ccccc2)c1 | 
8 | 7.03 | 92.3% | COc1ccccc1-n1cc(C(=O)NCC(C)(C)N2CCOCC2)c(-c2ccccc2)n1 | 
9 | 6.51 | 76.4% | O=C(NCCN1CCOCC1)c1cn(-c2ccccc2)nc1-c1ccccc1 | 
10 | 5.27 | 75.7% | O=C(NCCN1CCOCC1)c1c[nH]nc1-c1ccccc1 | 
11 | 6.46 | 84.6% | C#CCNC(=O)c1cn(-c2ccccc2)nc1-c1ccccc1 | 
12 | < 5.00 | -5.81% | CC(C)c1ccc(-c2nn(-c3ccccc3)cc2C(=O)NCCN2CCOCC2)cc1 | 
13 | 6.62 | 82.3% | COc1ccc(-c2nn(-c3ccccc3)cc2C(=O)NCCN2CCOCC2)cc1 | 
14 | < 5.00 | 28% | COc1ccc(-n2nc(-c3ccccc3)nc2C(=O)NCC(C)(C)N2CCOCC2)cc1 | inhibition [8]: inactive; inhibition [9]: inactive; inhibition [10]: inactive; inhibition [11]: inactive; inhibition [12]: inactive; inhibition [13]: inactive; inhibition (MKN-45 [14]): inactive; inhibition (MKN-45 [15]): inactive; inhibition (MKN-45 [16]): inactive; Activity (MKN-45 [17]): 10.32%; Activity (MKN-45 [18]): 13.24%; Activity (MKN-45 [6]): inactive; Activity (MKN-45 [7]): inactive
15 | 6.60 | 82.1% | COC(=O)CCNC(=O)c1cn(-c2ccc(C)cc2)nc1-c1ccccc1 | 
16 | 7.14 | 94.2% | Cc1ccc(-n2cc(C(=O)N3CCN(CCN4CCCC4)CC3)c(-c3ccccc3)n2)cc1 | 
17 | 6.07 | 76.5% | Cc1ccc(-c2nn(-c3ccc(C)cc3)cc2C(=O)N2CCN(CCN3CCCC3)CC2)cc1 | 
18 | < 5.00 | -7.78% | Cc1ccccc1-n1cc(C(=O)NCCN2CCOCC2)c(-c2ccccc2)n1 | 
19 | 6.72 | 82.4% | Cc1ccc(-n2cc(C(=O)NCC(C)(C)N3CCOCC3)c(-c3ccccc3)n2)cc1 | 
20 | 6.63 | 81.3% | O=C(NCCN1CCOCC1)c1cn(-c2ccccc2)nc1-c1ccncc1 | 

Further lines, the compound ahead of its results:

Row | SMILES | pIC50 [1] | inhibition [2] | also measured
21 | O=C(NCC1(N2CCOCC2)CCCCC1)c1cn(-c2ccccc2)nc1-c1ccccc1 | < 5.00 | -1.95% | 
22 | Cc1ccc(NC(=O)c2cn(-c3ccc(C)cc3)nc2-c2ccccc2)cc1 | 6.49 | 79.5% | 
23 | COc1ccc(-n2cc(C(=O)NCCN3CCOCC3)c(-c3ccccc3)n2)cc1 | 6.97 | 93% | 
24 | O=C(NCCN1CCOCC1)c1cn(-c2ccccc2)nc1-c1ccc(Cl)cc1 | 6.24 | 72% | 
25 | CC(C)N(CCNC(=O)c1cn(-c2ccccc2)nc1-c1ccccc1)C(C)C | 5.65 | 67% | 
26 | O=C(NCCN1CCOCC1)c1cn(-c2ccc(Cl)cc2)nc1-c1ccccc1 | < 5.00 | 8.69% | 
27 | O=C(NCCN1CCOCC1)c1cn(-c2ccccc2)nc1-c1cccs1 | 6.47 | 75.4% | 
28 | Cc1cncc(C(=O)NCCN2CCOCC2)c1 | < 5.00 | 33.6% | 
29 | Cc1ccc(-n2nc(-c3ccccc3)nc2C(=O)NCC(C)(C)N2CCOCC2)cc1 | < 5.00 | 28.9% | 
30 | CCc1ccc(-n2cc(C(=O)NCCN3CCOCC3)c(-c3ccccc3)n2)cc1 | < 5.00 | 20% | 
31 | Cc1cccc(-n2cc(C(=O)NCCN3CCOCC3)c(-c3ccccc3)n2)c1 | < 5.00 | 20.9% | 
32 | Cc1ccc(-n2cc(C(=O)NCCN3CCOCC3)c(-c3ccccc3)n2)cc1 | 6.07 | 66.8% | 
33 | CC(C)(CNC(=O)c1cn(-c2ccc(Cl)cc2)nc1-c1ccccc1)N1CCOCC1 | 6.27 | 62% | 
34 | CCc1ccc(-c2nn(-c3ccccc3)cc2C(=O)NCCN2CCOCC2)cc1 | 5.87 | 45.3% | 
35 | Cc1ccccc1-c1nn(-c2ccccc2)cc1C(=O)NCCN1CCOCC1 | < 5.00 | 9.25% | 
